Laboratory results reported in ChEMBL document CHEMBL1149190, “Generation of new protein kinase inhibitors utilizing cytochrome p450 mutant enzymes for indigoid synthesis” (J Med Chem, 2004).

How the values were obtained:
[1] = target: Cyclin-dependent kinase 5/CDK5 activator 1 (Homo sapiens, UniProt Q00535); test: Inhibition of Cyclin-dependent kinase 5-p35nck5a; assay type: protein-complex assay
Procedure, shortened: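 Recombinant CDK5 and p25 (truncated p35), each expressed in E. coli as a GST fusion and glutathione-agarose purified, mixed in equal amounts. Read by P81 filter capture and scintillation counting. Expressed as % of uninhibited activity. Duplicates; IC50 determined.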

[2] = target: T1, Glycogen synthase kinase-3 (Homo sapiens, UniProt P49840+P49841); test: Inhibition of porcine GSK-3-alpha/beta kinase; assay type: protein assay, Sus scrofa; details: target entry is the homologue from another species
Procedure, shortened: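 Porcine brain GSK-3α/β, purified on immobilized axin and diluted 1/100 in 1 mg/mL BSA with 10 mM DTT. Substrate GS-1 phosphopeptide in buffer A (Tris-HCl pH 7.5, MgCl2, EGTA, DTT, heparin) with 15 µM [γ-33P]ATP, 30 min at 30 °C. Read by P81 filter binding and scintillation counting. Duplicates; IC50 as % of control activity.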

[3] = target: Cyclin-dependent kinase 1/cyclin B (Marthasterias glacialis); test: Inhibition of Cyclin-dependent kinase 1-cyclin B of M-phase Marthasterias glacialis oocytes
[4] = target: T2, Cyclin-dependent kinase 5/CDK5 activator 1 (Homo sapiens) (UniProt Q00535+Q15078); test: Residual Cyclin-dependent kinase 5-p35nck5a activity with L240C-mutant cytochrome P450 2A6 extract; assay type: protein-complex assay
[5] = target: T2, Cyclin-dependent kinase 5/CDK5 activator 1 (Homo sapiens); test: Residual Cyclin-dependent kinase 5-p35nck5a activity with L240C/N297Q mutant cytochrome P450 2A6 extract; assay type: protein-complex assay
Procedure, shortened: (§1)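 The indole was fed to E. coli expressing the P450 2A6 variant with NADPH-P450 reductase, grown 42 h at 30 °C. Extract in DMSO (0.3 µL) was added to the CDK5/p25 histone H1 assay: buffer C, 15 µM [γ-33P]ATP, 30 °C. Residual activity given as % of a DMSO-only control. Means of duplicates.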

[6] = target: T1, Glycogen synthase kinase-3; test: (§2) Residual porcine GSK-3-alpha/beta kinase activity with L240C/N297Q mutant cytochrome P450 2A6 extract; assay type: protein assay; details: Sus scrofa; target entry is the homologue from another species
Procedure, shortened: (§3)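 E. coli expressing the P450 2A6 variant plus reductase were grown 42 h at 30 °C with the indole added. DMSO extract (0.3 µL) was tested on axin-purified porcine GSK-3α/β with GS-1 peptide in buffer A, 15 µM [γ-33P]ATP, 30 °C. Residual activity given as % of a DMSO control. Means of duplicates.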

[7] = target: T1, Glycogen synthase kinase-3; test: (§4) Residual porcine GSK-3-alpha/beta kinase activity with L240C mutant cytochrome P450 2A6 extract; assay type: protein assay; details: Sus scrofa; target entry is the homologue from another species; procedure, shortened: as §3
[8] = target: T1, Glycogen synthase kinase-3; test: as §2; assay type: protein assay; parameters: concentration or dose not given beside the values; details: Sus scrofa; target entry is the homologue from another species; procedure, shortened: as §3
[9] = target: T2, Cyclin-dependent kinase 5/CDK5 activator 1 (Homo sapiens); test: Residual Cyclin-dependent kinase 5-p35nck5a activity with wild-type cytochrome P450 2A6 extract; assay type: protein-complex assay; procedure, shortened: as §1
[10] = target: T1, Glycogen synthase kinase-3; test: Residual porcine GSK-3-alpha/beta kinase activity with wild-type cytochrome P450 2A6 extract; assay type: protein assay; details: Sus scrofa, target entry is the homologue from another species; procedure, shortened: as §3
[11] = target: T1, Glycogen synthase kinase-3; test: as §4; assay type: protein assay; details: Sus scrofa; target entry is the homologue from another species; remark: listed apart in the source
Procedure, shortened: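 GSK-3α/β from porcine brain, purified on immobilized axin and diluted 1/100, assayed in buffer A with GS-1 peptide substrate and 15 µM [γ-33P]ATP for 30 min at 30 °C. Phosphate incorporation read on P81 filters by scintillation counting. Bacterial extract in DMSO added; residual activity given as % of DMSO control, mean of duplicates.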

Chain of Cyclin-dependent kinase 5/CDK5 activator 1 (Q00535 whole entry, the tested form may be a part): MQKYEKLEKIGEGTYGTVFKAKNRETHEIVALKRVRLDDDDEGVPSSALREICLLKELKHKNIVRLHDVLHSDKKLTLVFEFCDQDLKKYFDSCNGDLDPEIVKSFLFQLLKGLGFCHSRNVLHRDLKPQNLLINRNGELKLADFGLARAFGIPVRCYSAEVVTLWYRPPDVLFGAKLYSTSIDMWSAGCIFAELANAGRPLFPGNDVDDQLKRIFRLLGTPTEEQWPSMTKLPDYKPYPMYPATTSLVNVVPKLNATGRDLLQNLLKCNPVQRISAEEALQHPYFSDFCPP
Chain of Cyclin-dependent kinase 5/CDK5 activator 1 (Q15078 whole entry, further chain, the tested form may be a part): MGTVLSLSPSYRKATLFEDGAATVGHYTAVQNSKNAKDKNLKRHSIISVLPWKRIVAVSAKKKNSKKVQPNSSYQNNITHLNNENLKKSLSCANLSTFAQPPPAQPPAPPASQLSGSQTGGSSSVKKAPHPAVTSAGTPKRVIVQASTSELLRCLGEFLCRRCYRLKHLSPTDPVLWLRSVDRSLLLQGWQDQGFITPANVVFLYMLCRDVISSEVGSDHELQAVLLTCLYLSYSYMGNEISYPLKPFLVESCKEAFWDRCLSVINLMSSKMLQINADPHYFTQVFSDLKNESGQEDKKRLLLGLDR
T2 sequence (Q00535 whole entry): as the sequence (Q00535 whole entry, the tested form may be a part) above
T2 sequence (Q15078 99-307 partner limits assumed): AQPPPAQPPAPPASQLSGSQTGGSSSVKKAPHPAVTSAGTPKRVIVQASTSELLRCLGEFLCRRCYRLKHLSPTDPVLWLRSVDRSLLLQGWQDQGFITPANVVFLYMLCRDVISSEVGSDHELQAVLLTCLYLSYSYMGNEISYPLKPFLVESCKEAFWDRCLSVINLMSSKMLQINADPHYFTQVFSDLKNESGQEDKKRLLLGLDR
T1 sequence (P49840 whole entry, looked up): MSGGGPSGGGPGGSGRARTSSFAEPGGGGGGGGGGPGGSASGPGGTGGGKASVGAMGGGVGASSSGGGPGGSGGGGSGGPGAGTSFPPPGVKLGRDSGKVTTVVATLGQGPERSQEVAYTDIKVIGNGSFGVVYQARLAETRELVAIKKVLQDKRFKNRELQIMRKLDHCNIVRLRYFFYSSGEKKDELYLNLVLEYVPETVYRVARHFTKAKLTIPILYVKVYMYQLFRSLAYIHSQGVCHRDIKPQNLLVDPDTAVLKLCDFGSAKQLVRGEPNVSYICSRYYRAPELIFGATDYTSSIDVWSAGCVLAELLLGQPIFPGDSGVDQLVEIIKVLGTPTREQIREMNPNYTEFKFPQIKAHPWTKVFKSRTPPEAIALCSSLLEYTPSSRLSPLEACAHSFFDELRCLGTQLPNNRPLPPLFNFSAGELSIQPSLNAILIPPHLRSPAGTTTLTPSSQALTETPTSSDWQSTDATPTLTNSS
T1 sequence (P49841 whole entry, looked up): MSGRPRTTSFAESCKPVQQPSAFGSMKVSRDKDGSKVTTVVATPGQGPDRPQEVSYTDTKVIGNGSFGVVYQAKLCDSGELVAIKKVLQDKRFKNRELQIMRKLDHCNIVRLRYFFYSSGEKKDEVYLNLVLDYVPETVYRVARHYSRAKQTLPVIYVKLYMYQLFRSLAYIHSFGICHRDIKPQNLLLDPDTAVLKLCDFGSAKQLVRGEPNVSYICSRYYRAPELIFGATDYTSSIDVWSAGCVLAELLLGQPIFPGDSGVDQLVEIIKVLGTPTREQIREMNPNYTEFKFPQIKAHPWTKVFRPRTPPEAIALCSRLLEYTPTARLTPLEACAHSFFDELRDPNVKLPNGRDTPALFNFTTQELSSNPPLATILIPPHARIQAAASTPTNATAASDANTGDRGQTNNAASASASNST

SMILES | IC50 [1] [nM] | IC50 [2] [µM] | residual activity [5] [%] | residual activity [8] [%] | other results
COc1ccc2[nH]c(O)c(C3=Nc4ccccc4C3=O)c2c1 | 1200 | 0.8 | – | – | IC50 [3]: 1500 nM
Brc1ccc2[nH]ccc2c1 | – | – | 56 | – | residual activity [4]: 44%; residual activity [6]: 25%; residual activity [7]: 22%
COc1cc2cc[nH]c2cc1OC | – | – | 80 | 62 | –
O=C1Nc2ccccc2/C1=C1/Nc2ccccc2C1=O [INDIRUBIN] | – | 2.5 | – | – | –
COc1ccc2c(c1)C(=O)C(c1[nH]c3ccc(OC)cc3c1O)=N2 | 26000 | 6 | – | – | IC50 [3]: 1200 nM
c1ccc2[nH]ccc2c1 | – | – | 81 | 76 | residual activity [9]: 78%; residual activity [10]: 68%
COc1ccc2[nH]ccc2c1 | – | – | 3 | 3 | residual activity [4]: 87%; residual activity [11]: 55%
Cc1ccc2c(c1)C(=O)C(c1c(O)[nH]c3ccccc13)=N2 | 1900 | 0.55 | – | – | –
COc1ccc2c(c1)C(=O)C(c1[nH]c3ccccc3c1O)=N2 | > 100000 | > 100 | – | – | IC50 [3]: > 100000 nM
Fc1ccc2cc[nH]c2c1 | – | – | 97 | 87 | –
O=[N+]([O-])c1ccc2cc[nH]c2c1 | – | – | 107 | – | residual activity ([10]; in the assay text read “cytochrome P450 2A6 L240C/N297Q mutant” for “wild-type cytochrome P450 2A6”): 63%
Clc1cccc2cc[nH]c12 | – | – | 82 | – | residual activity [6]: 110%
COc1ccc2c(c1)C(=O)C(c1c(O)[nH]c3ccc(OC)cc13)=N2 | 800 | 0.2 | – | – | IC50 [3]: 400 nM
Cc1ccc2[nH]ccc2c1 | – | – | 19 | 15 | residual activity [9]: 89%; residual activity [10]: 45%
Cc1cccc2cc[nH]c12 | – | – | 90 | 59 | –
COC(=O)c1ccc2[nH]ccc2c1 | – | – | 99 | 71 | –
COc1ccc2c(c1)C(=O)C(c1c(O)[nH]c3ccccc13)=N2 | 1200 | 0.6 | – | – | IC50 [3]: 2100 nM
c1cnc2[nH]ccc2c1 | – | – | 103 | 89 | –
Cc1ccc2[nH]c(O)c(C3=Nc4ccccc4C3=O)c2c1 | 5000 | 0.8 | – | – | –
O=C1/C(=C2\Nc3ccccc3C2=O)Nc2ccccc21 [INDIGO] | > 100000 | > 100 | – | – | –
Nc1ccc2[nH]ccc2c1 | – | – | 73 | 42 | –
